Consider two compounds from ChEMBL document CHEMBL3745626, “Synthesis of β-boswellic acid derivatives as cytotoxic and apoptotic agents” (Bioorg Med Chem Lett, 2016).

pIC50: −log10 of the molar value. Activity calls are given as the source filed them. The calls are words filed in the database; no cut-off is given here.

The test system of experiment [1] is HCT-116. Briefly: Induction of apoptosis in human HCT116 cells assessed as increase in apoptotic body formation after 48 hrs by DAPI staining based fluorescence microscopy. Format: functional, cell-based. The method in brief:
(§1)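 HCT-116 cells exposed to 1, 2.5 and 5 μM for 48 h, nuclei stained with DAPI and examined by fluorescence microscopy for chromatin condensation and apoptotic bodies; untreated and paclitaxel controls.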

Experiment [2] concerns HCT-116. Briefly: Induction of apoptosis in human HCT116 cells assessed as PARP cleavage at 50 nM after 48 hrs by Western blot analysis. Format: functional, cell-based.
Experiment [3] can be described thus: Anticancer activity against human HCT116 cells assessed as growth inhibition at 100 uM after 24 hrs by sulforhodamine B assay. The note with it: HCT-116, 24 h. In kind it is functional.
A short description of experiment [4]: Anticancer activity against human HT1080 cells assessed as growth inhibition at 100 uM after 24 hrs by sulforhodamine B assay. Format: functional. The note with it: HT-1080, 24 h.
Experiment [5] concerns A549. Briefly: Anticancer activity against human A549 cells assessed as growth inhibition at 100 uM after 24 hrs by sulforhodamine B assay. Format: functional. The conditions noted are these: A549, 24 h.
The nature of experiment [6]: Anticancer activity against human PC3 cells assessed as growth inhibition at 100 uM after 24 hrs by sulforhodamine B assay. Format: functional. The conditions noted are these: PC-3, 24 h.
Experiment [7] in a line: Anticancer activity against human PC3 cells assessed as growth inhibition after 24 hrs by sulforhodamine B assay. In kind it is functional, cell-based. The note with it: PC-3, 24 h. A digest of the protocol: (§2)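 SRB assay on human cancer cell lines over a range of concentrations; inhibitory values calculated from concentration–response data, mean ± SD of three experiments.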

Experiment [8] has as its system HCT-116. In words: Induction of apoptosis in human HCT116 cells assessed as loss of mitochondrial membrane potential after 48 hrs by rhodamine 123 staining based confocal microscopy. In kind it is functional, cell-based. The method in brief:
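Rhodamine-123 staining of HCT-116 cells treated at 1, 2.5 and 5 μM; mitochondrial fluorescence intensity read by laser scanning confocal microscopy; paclitaxel (50 nM) positive control; mean ± SD.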

In experiment [9] the test system is HCT-116. Briefly: Induction of ROS generation in human HCT116 cells after 48 hrs by 2',7'-dichlorofluorescien diacetate staining based fluorescence microscopy. In kind it is functional, cell-based. A digest of the protocol: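 HCT-116 cells exposed 48 h at 1 and 2.5 μM, loaded with DCFDA; DCF fluorescence measured by imaging and spectrofluorometry; H2O2 positive control.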

Experiment [10] relates to HCT-116. Briefly: Induction of apoptosis in human HCT116 cells assessed as PARP cleavage at 1 to 5 uM after 48 hrs by Western blot analysis. Format: functional, cell-based. A digest of the protocol: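 HCT-116 cells incubated 48 h at 1, 2.5 and 5 μM; intact and cleaved PARP-1 detected by western blot, β-actin loading control; paclitaxel positive control.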
A short description of experiment [11]: Anticancer activity against human HCT116 cells assessed as growth inhibition after 24 hrs by sulforhodamine B assay. In kind it is functional, cell-based. The note with it: HCT-116, 24 h. The method in brief:
as §2

The test system of experiment [12] is A549. Briefly: Anticancer activity against human A549 cells assessed as growth inhibition after 24 hrs by sulforhodamine B assay. Format: functional, cell-based. The note with it: A549, 24 h. A digest of the protocol: as §2
Another experiment concerns T47D. In words: Anticancer activity against human T47D cells assessed as growth inhibition after 24 hrs by sulforhodamine B assay. Format: functional, cell-based. The method in brief: as §2
Experiment [13] has as its system HCT-116. Briefly: Anticancer activity against human HCT116 cells assessed as inhibition of colony formation at 1 to 5 uM after 48 hrs by clonogenic assay. In kind it is functional, cell-based. A digest of the protocol: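 HCT-116 cells treated at 1, 2.5 and 5 μM, then reseeded at suitable dilution (500 cells for untreated control) in six-well plates to form colonies over 1-3 weeks; survival fraction expressed relative to untreated control; paclitaxel positive control.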

Experiment [14] concerns HCT-116. In words: Induction of apoptosis in human HCT116 cells assessed as chromatin condensation after 48 hrs by DAPI staining based fluorescence microscopy. In kind it is functional, cell-based. The method in brief: as §1
Experiment [15] in a line: Cytotoxicity against human FR2 cells assessed as growth inhibition after 24 hrs by sulforhodamine B assay. Format: cell-based. The conditions noted are these: FR2, 24 h.

As for `CC(=O)O[C@H]1C(=O)[C@@]2(C)[C@H]([C@H](OC(=O)c3ccccc3)[C@]3(O)C[C@H](OC(=O)[C@H](O)[C@@H](NC(=O)c4ccccc4)c4ccccc4)C(C)=C1C3(C)C)[C@]1(OC(C)=O)CO[C@@H]1C[C@@H]2O`, the outcome in the experiment on HCT-116 [1] and in the experiment on HCT-116 [2] was Active.
On to `COC(=O)[C@@]1(C)C(=O)/C(=C/c2ccncc2)C[C@]2(C)[C@H]3CC=C4[C@@H]5[C@@H](C)[C@H](C)CC[C@]5(C)CC[C@@]4(C)[C@]3(C)CC[C@@H]12`, for which the inhibition at 100 µM in [3] turned out to be 100%; in experiment [4], 95%; with A549 [5], 99%; in experiment [6], 100%. Also, the Activity result in the experiment on HCT-116 [1], in the experiment on HCT-116 [8], with HCT-116 [9] and in the experiment with HCT-116 [14] was “Dose-dependent effect” each time. Moreover, the pIC50 in [7] was 5.71; in [11], 5.74; with A549 [12], 5.67; in the experiment on T47D, 5.90; in experiment [15], 4.67. The result in the experiment with HCT-116 [10] was Active. The inhibition result in the experiment with HCT-116 [13] is “Dose-dependent effect”.
